Columns and labels:
Type in all cases: functional
CCRF-CEM = assay: Cytotoxicity against leukemia CCRF-CEM cell lines; conditions: Homo sapiens
Procedure, shortened: (§1)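 NCI human tumor cell line screen. Growth inhibition was read across a test range of 10^-4 to 10^-8 M. GI50 is the concentration giving 50% growth inhibition.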

[1] = tested on: Panel (Carcinoma cell lines); assay: Mean graph midpoint growth inhibition of human cancer cell lines
Procedure, shortened: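 Mean graph midpoint: the average GI50 across all human cancer cell lines successfully tested (~55) in the NCI screen. Values below or above the 10^-4 to 10^-8 M test range were set to the minimum (10^-8 M) or maximum (10^-4 M) concentration screened.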

COLO 205 = assay: Cytotoxicity against colon […] cell lines; conditions: Homo sapiens; procedure, shortened: as §1
LOX IMVI = assay: Cytotoxicity against melanoma LOXIMVI cell lines; conditions: Homo sapiens; procedure, shortened: as §1
DU-145 = assay: Cytotoxicity against prostate DU-145 cell lines; conditions: Homo sapiens; procedure, shortened: as §1
MDA-MB-435 = assay: Cytotoxicity against breast MDA-MB-435 cell lines; conditions: Homo sapiens; procedure, shortened: as §1
OVCAR-5 = assay: Cytotoxicity against ovarian OVCAR-5 cell lines; conditions: Homo sapiens; procedure, shortened: as §1
NCI-H23 = assay: Cytotoxicity against lung NCI-H23 cell lines; conditions: Homo sapiens; procedure, shortened: as §1
SF-295 = assay: Cytotoxicity against CNS SF-295 cell lines; conditions: Homo sapiens; procedure, shortened: as §1
SN12C = assay: Cytotoxicity against renal SN12C cell lines; conditions: Homo sapiens; procedure, shortened: as §1

| Structure (SMILES) | GI50 (CCRF-CEM) | MGM [1] | GI50 (COLO 205) | GI50 (LOX IMVI) | GI50 (DU-145) | GI50 (MDA-MB-435) | GI50 (OVCAR-5) | GI50 (NCI-H23) | GI50 (SF-295) | GI50 (SN12C) |
| --- | --- | --- | --- | --- | --- | --- | --- | --- | --- | --- |
| Cc1ccc(/N=C2\C(=O)C3=C(OC(C)(C)CC3)c3ccccc32)cc1 | 2560 nM | 0.89 µM | 1800 nM | 300 nM | 1760 nM | 190 nM | 2030 nM | 920 nM | 1260 nM | 460 nM |
| COc1ccc(/N=C2\C(=O)C3=C(OC(C)(C)CC3)c3ccccc32)cc1 | 1540 nM | 1.15 µM | 1020 nM | 890 nM | 870 nM | 96 nM | 12300 nM | 1170 nM | 880 nM | 900 nM |
| CC1(C)CCC2=C(O1)c1ccccc1/C(=N/c1ccc([N+](=O)[O-])cc1)C2=O | 19600 nM | 15.5 µM | 16800 nM | 7590 nM | 16800 nM | 15800 nM | 14500 nM | 18300 nM | 14900 nM | 15900 nM |
| CC1(C)CCC2=C(O1)c1ccccc1/C(=N/c1ccccc1)C2=O | 1550 nM | 1.17 µM | 1550 nM | 220 nM | 1560 nM | 200 nM | 1810 nM | 1230 nM | 1860 nM | 1120 nM |
| CC1(C)CCC2=C(O1)c1ccccc1C(=O)C2=O [LAPACHONE] | 1410 nM | 1.12 µM | 1780 nM | 310 nM | 1740 nM | 21400 nM | 1820 nM | 760 nM | 1540 nM | 1450 nM |
